Data taken from paper PMC7839861 (Journal for Immunotherapy of Cancer, 2021).

Test system: MC38 tumors
Assay: Transcriptional
Assay type: in vivo, mouse
Settings: 2 mg/kg ip Q3D x3
Outline: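 hCD137 C57BL/6J mice bearing sc MC38 tumors (1 x 10^6 cells) were randomized at about 240 mm3. Groups received vehicle, 15 mg/kg test compound or 15 mg/kg enantiomeric non-binding control iv, or 2 mg/kg anti-CD137 agonist antibody ip, Q3D for 3 doses. Tumors were harvested 1 hr after the last dose. RNA (100 ng/tumor) was profiled on the nCounter mouse PanCancer IO 360 panel, and FFPE sections were stained for mouse CD8 with HRP detection.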

B1: anti-CD137 agonist antibody: anti-CD137 agonist antibody, a commercially available urelumab analog (antibody, V domains shown)
VH: QVQLQQWGAGLLKPSETLSLTCAVYGGSFSGYYWSWIRQSPEKGLEWIGEINHGGYVTYNPSLESRVTISVDTSKNQFSLKLSSVTAADTAVYYCARDYGPGNYDWYFDLWGRGTLVTVSS
VL: EIVLTQSPATLSLSPGERATLSCRASQSVSSYLAWYQQKPGQAPRLLIYDASNRATGIPARFSGSGSGTDFTLTISSLEPEDFAVYYCQQRSNWPPALTFGGGTKVEIK
T cell infiltration of tumors, histological analysis (CD8 IHC): notably increased
